Compound activity deposited in PubChem BioAssay by several laboratories.
EBNA-1 inh = blocks EBNA-1 binding to DNA. EBNA-1 DNA binding, fluorescence polarization. inhibition, % at 14.8 µM. AID 1950. actives 0.34% (n = 300,000); in the data active = inhibition above about 28%
UBC13 polyUb = human UBC13 polyubiquitination inhibition; actives 0.47% (n = 330,000); P61088; inhibition, % at 20 µM; UBC13 polyubiquitin chain formation, TR-FRET; AID 485273; in the data active = inhibition above about 45%, passing the limit was not always enough; inconclusive = no clear call, values can overlap the other calls
Target sequence (P61088 whole entry, looked up): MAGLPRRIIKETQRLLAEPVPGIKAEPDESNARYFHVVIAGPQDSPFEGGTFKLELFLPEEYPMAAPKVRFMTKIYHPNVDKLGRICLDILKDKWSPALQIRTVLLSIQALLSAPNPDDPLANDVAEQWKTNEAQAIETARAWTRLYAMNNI
PfGluPho inh = PfG6PD (Plasmodium falciparum) enzyme inhibition; PfGluPho enzyme, NADPH resazurin-diaphorase fluorescence; inhibition, % at 20 µM; actives 0.78% (n = 350,000); AID 504690;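 active = inhibition reaching at least a set limit at 20 µM in the primary screen, cut at about 59% in these data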
Apaf-1 inh = blocks human Apaf-1 apoptosome activity | O14727 | reconstituted apoptosome caspase-3 activity, DEVD-Rh110 fluorescence | inhibition, % at 20 µM | actives 0.71% (n = 330,000) | AID 489030; active = inhibition of at least 40% at 20 µM
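Material: biochemical Apaf-1 apoptosome reconstitution. Medium: Hepes buffer, pH 7.5. Also added: cytochrome c activation, bis-DEVD rhodamine 110 substrate. Timing: 30 min compound preincubation, 50 min activation, room temperature. Measured by: rhodamine 110 fluorescence at Ex 480/Em 540 nm.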
ZTA counter = blocks Epstein-Barr virus ZTA, an EBNA-1 counter-screen. P03206. ZTA-DNA binding, fluorescence polarization. inhibition, % at 11 µM. actives 0.15% (n = 320,000). AID 2234; in the data active = inhibition above about 33%
Target sequence (P03206 whole entry, looked up): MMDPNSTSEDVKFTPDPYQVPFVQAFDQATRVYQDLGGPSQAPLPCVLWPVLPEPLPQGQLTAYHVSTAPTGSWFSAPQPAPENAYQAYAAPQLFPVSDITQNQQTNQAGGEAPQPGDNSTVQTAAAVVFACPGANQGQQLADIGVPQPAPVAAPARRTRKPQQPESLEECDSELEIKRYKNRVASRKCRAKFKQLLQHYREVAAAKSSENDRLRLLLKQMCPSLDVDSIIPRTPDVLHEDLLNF
PfM18AAP inh = PfM18AAP enzyme inhibition. recombinant PfM18AAP, H-Glu-NHMec fluorogenic cleavage. inhibition, % at 7.35 µM. actives 1.2% (n = 290,000). AID 1822;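 active = inhibition above the campaign mean inhibition over all tested compounds plus 3 SD, cut at about 28% in these data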
Apaf-1 inh conf = Apaf-1 inhibition, single-dose confirmed; shares compounds with Apaf-1 inh; reconstituted apoptosome, caspase-3 DEVD-Rh110 fluorescence; inhibition, % at 20 µM; actives 25% (n = 1,800); AID 504614;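 active = mean inhibition of at least 40% at 20 µM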
Rh110 quench = Rh110 signal interference in Apaf-1 inhibitor counter-screen; AID 504615; shares compounds with Apaf-1 inh; activation (fluorescence interference), % at 20 µM; Rh110 fluorescence interference, quenched caspase reaction; 1,800 tested, under 10 active;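 active = signal rise of 40% or more at 20 µM, treated as a fluorescence artifact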
Apaf1 inh interf = shows fluorescence interference in the Apaf-1 inhibitor assay format. AID 588538. IC50, µM. shares compounds with Apaf-1 inh. fluorescence interference counterscreen, Apaf-1 assay format. 460 tested, under 10 active; call rule not given here
PfG6PD confirm = PfG6PD inhibition, single-dose confirmed | shares compounds with PfGluPho inh | recombinant PfGluPho, NADPH-diaphorase-resazurin fluorescence | inhibition, % at 20 µM | actives 34% (n = 2,400);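 active = inhibition of at least 50% at 20 µM in any single replicate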
Diaph ctr 10uM = counter-screen for P. falciparum G6PD inhibitors: diaphorase inhibitors, oxidizers. shares compounds with PfGluPho inh. inhibition, % at 20 µM. diaphorase-coupled resazurin reduction, fluorescence, NADPH 10 uM. actives 39% (n = 820);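 active = average inhibition reaching 50% or more with the compound at 20 µM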;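 also: resorufin red fluorescence formed as diaphorase reduces resazurin using NADPH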
Diaphorase 30uM = inhibits diaphorase or oxidizes, flagging false PfG6PD hits; actives 29% (n = 820); Diaphorase/resazurin coupled assay, resorufin fluorescence, 30 uM NADPH; shares compounds with PfGluPho inh; inhibition, % at 20 µM; AID 504863;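 active = inhibition averaging 50% or more, tested at 20 µM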
Numbers stand for hits; i = inactive; ? = inconclusive; nt = no result given. A selection: hits, their analogues and other compounds. The true share with any hit is near 2.9%.

SMILES	EBNA-1 inh	UBC13 polyUb	PfGluPho inh	Apaf-1 inh	ZTA counter	PfM18AAP inh	PfG6PD confirm	others
COc1ccc(NC(=O)c2ccc(C)cc2)cc1	i	i	i	i	i	i	nt
CN(CCCNC(=O)C1CCC(=O)N1Cc1ccccc1Cl)c1ccccc1 (stereo unspecified)	i	i	i	i	i	i	nt
Cc1[nH]c(=S)c(C#N)c2c1CCCC2	i	i	80.6	i	i	i	i
Cc1ccc(NC2=C/C(=N\S(=O)(=O)c3cccs3)c3ccccc3C2=O)c(C)c1	i	i	102.1	95.0	i	i	58.3	Apaf-1 inh conf=94.8;Rh110 quench=i;Apaf1 inh interf=i;Diaph ctr 10uM=59.9;Diaphorase 30uM=56.5
COc1ccc(Cl)cc1NC(=O)c1cccc([N+](=O)[O-])c1O	nt	nt	76.9	nt	nt	nt	57.4	Diaph ctr 10uM=i;Diaphorase 30uM=i
COc1ccc(C2CCCN2C(=S)Nc2ccc(C)cc2Cl)cc1OC (stereo unspecified)	i	i	i	i	i	i	nt
CC(C)CC(CO)N1CCN(C(=O)c2cccc(C(F)(F)F)c2)CCC1=O (stereo unspecified)	i	i	i	i	i	i	nt
Cc1ccc(OC(=O)CCC(=O)NC(C)c2ccccc2)cc1 (stereo unspecified)	i	i	i	i	i	i	nt
COc1ccccc1C(=O)N/N=C/c1ccc2c(c1)OCO2	i	i	i	i	i	i	nt
Cc1cc(NC(=O)c2ccc3[nH]c(C)c(C)c3c2)ccn1	nt	i	i	i	nt	i	nt
CCCN(CCC)C(=O)c1ccc2c(c1)S(=O)(=O)c1ccccc1C2=O	i	i	i	i	i	i	nt
O=C(O)c1cc(-c2ccc(-c3ccc(F)cc3)o2)nc2ccccc12	i	i	93	i	i	i	i
COc1cccc(NC(=O)C2CC2(c2cccc(OC)c2)c2cccc(OC)c2)c1 (stereo unspecified)	i	i	111	i	i	i	i
COC(CNC(=O)c1cccnc1)OC	i	i	i	i	i	i	nt
CN(C)C=Nc1ccc2nc3c(cc2c1)[nH]c1ccccc13	i	?	79.7	46.4	i	i	54.4	Apaf-1 inh conf=44.1;Rh110 quench=i;Apaf1 inh interf=i;Diaph ctr 10uM=i;Diaphorase 30uM=i
Cc1ccc(Cl)cc1NC1=C/C(=N\S(=O)(=O)c2cccs2)c2ccccc2C1=O	i	i	95.1	95.0	i	i	57.9	Apaf-1 inh conf=96.8;Rh110 quench=i;Apaf1 inh interf=i;Diaph ctr 10uM=i;Diaphorase 30uM=i
O=C(NC1CCCC1)c1cc2c(ccc3ccccc32)o1	i	i	72	i	i	i	i
Cc1cc(C)nc(/N=c2/ssnc2Cl)c1	i	i	98.3	71.1	i	29.2	i	Apaf-1 inh conf=82.0;Rh110 quench=i;Apaf1 inh interf=i
Oc1ccc(/C=N/N2CCOCC2)c(O)c1O	i	i	86.9	i	i	34.4	i
CCOc1ccccc1OCc1nn2c(COc3ccccc3)nnc2s1	i	i	69	i	i	i	i
Clc1ccc(-c2nc3ccc(Cl)cn3c2Cc2ccccc2)cc1	nt	nt	102	nt	nt	nt	i
CN(Cc1ccc(OC(F)F)cc1)C(=O)c1cccc(S(=O)(=O)N2CCN(c3ccccc3)CC2)c1	nt	nt	i	nt	nt	nt	nt
CN(C)S(=O)(=O)c1cccc(NC(=S)Nc2cccc3cnccc23)c1	nt	nt	69	nt	nt	i	i
O=C(Nc1ccccn1)c1cc2ccccc2cc1O	i	i	67	i	i	i	i
CC(C)OCCCN1C=C2C(=O)C(C)(OC(=O)CCc3ccccc3)C(=O)C=C2C=C1c1ccc(C#N)cc1 (stereo unspecified)	i	i	81.2	i	i	nt	i
SMILES	EBNA-1 inh	UBC13 polyUb	PfGluPho inh	Apaf-1 inh	ZTA counter	PfM18AAP inh	PfG6PD confirm	others
CCn1c2ccc(F)cc2c2nc3ccccc3nc21	i	i	i	i	i	i	nt
CCc1ccc(S(=O)(=O)/N=C2\C=C(Nc3cccc(C(=O)O)c3)C(=O)c3ccccc32)cc1	i	i	61.3	90.7	i	i	i	Apaf-1 inh conf=89.6;Rh110 quench=i;Apaf1 inh interf=i
CCOc1ccccc1CN1CCCC(CNC(=O)Cc2ccc(OC)cc2)C1 (stereo unspecified)	i	i	i	i	i	i	nt
Cc1cc2nc3ccc(N(C)C)cc3nc2cc1N	i	i	78.6	89.5	i	nt	i	Apaf-1 inh conf=62.7;Rh110 quench=i;Apaf1 inh interf=i
COc1ccc(C2NCCc3sccc32)cc1 (stereo unspecified)	i	i	i	i	i	i	nt
O=C(Nc1ccc(N2CCCC2)cc1)c1cccc(-c2cc3ccccc3oc2=O)c1	i	i	68	i	i	i	58	Diaph ctr 10uM=i;Diaphorase 30uM=i
CC(C)C(NC(=O)CN(c1ccc2c(c1)OCCO2)S(=O)(=O)c1ccccc1)C(C)C	i	i	i	i	i	nt	nt
CCc1ccc(S(=O)(=O)/N=C2\C=C(Nc3ccc(O)cc3)C(=O)c3ccccc32)cc1	i	i	94.0	95.1	i	i	i	Apaf-1 inh conf=95.9;Rh110 quench=i;Apaf1 inh interf=i
COC(=O)c1ccc(OC)c(Cn2c(=O)n(C)c(=O)c3ccccc32)c1	i	i	i	i	i	i	nt
NS(=O)(=O)c1cccnc1Nc1cccc(Cl)c1Cl	i	i	62	i	i	i	i
COc1ccc(/C=N/NC(=O)c2nc(-c3ccccc3)n(-c3ccccc3)n2)cc1OC	i	i	i	i	i	i	nt
COc1cc(C2Nc3ccc4ncccc4c3C3=C2C(=O)CC(C)(C)C3)cc(OC)c1O (stereo unspecified)	i	i	i	i	i	i	nt
COc1ccc(CNC(=O)CN2CCN(S(=O)(=O)c3cccs3)CC2)cc1OC	i	i	i	i	i	i	nt
O=C(Nc1ccc(C(O)(C(F)(F)F)C(F)(F)F)cc1)c1ccc(Cl)c([N+](=O)[O-])c1	i	i	63	i	i	i	i
COc1ccc(C(=O)COC(=O)C2COc3ccccc3O2)c(OC)c1 (stereo unspecified)	nt	nt	i	nt	nt	nt	nt
O=C(O)c1ccc(N2CC3CC(C2)c2cccc(=O)n2C3)c(NC(=S)Nc2ccc(Cl)cc2Cl)c1 (stereo unspecified)	i	i	59.1	i	i	i	i
CC1Sc2ccc(C(=O)NCc3ccccn3)cc2NC1=O (stereo unspecified)	nt	i	60	i	i	nt	i
Cn1c(C(=O)Nc2ccc(Cl)cc2)cc2cc(Cl)ccc21	i	i	i	i	i	i	nt
COc1ccc(OC)c(/C=N/NC(=O)CNC(=O)c2cccc3ccccc23)c1	i	i	99	i	i	i	74	Diaph ctr 10uM=63;Diaphorase 30uM=62
CCCCC(CCC(=O)NNC(=O)Cc1ccccc1)C(=O)O (stereo unspecified)	i	i	i	i	i	i	nt
